# Variants at the floor of the assay were thinned out.
# B1: tRNA (parent)
# chain: GUUCCGUUGGCGUAAUGGUAACGCGUCUCCCUCCUAAGGAGAAGACUGCGGGUUCGAGUCCCGUACGGAACG
# Variants of: B1
# Test: yeast fitness relative to wild type (ratio to wild type); higher = fitter; tRNA-Arg(CCU), competitive growth, 37 C, YPD
# Method in brief: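 Genotype frequency changes were the basis for Darwinian fitness relative to wild type. The frequencies came from 100-nucleotide paired-end sequencing of gene amplicons from the start population and each end population of pooled yeast strains with tRNA-Arg(CCU) gene variants at the native locus. Competition ran in YPD at 37°C for 24 hours in six replicates, genotypes needed ≥ 100 starting reads, and estimates < 0.5 were set to 0.5.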
row,Variant,yeast fitness
1,C5U C22U C33U G68C A69U,≤ 0.5
2,C5U C22U C34U G41A A45G,≤ 0.5
3,C5U C22U G41C C49G U59G G63A C66U,≤ 0.5
4,C5U C22U G48C C66U,≤ 0.5
5,C5U C22U U26A C55G,≤ 0.5
6,C5U C22U U35A A37U G67A,≤ 0.5
7,C5U C24A,0.597
8,C5U C24A C55A A65G,≤ 0.5
9,C5U C24A G67C,0.547
10,C5U C24A U47A,0.656
11,C5U C24G A40C A45U,≤ 0.5
12,C5U C24G U53A G63A,≤ 0.5
13,C5U C24U A36G C46A,0.92
14,C5U C24U A36G C46A U47C C55A,≤ 0.5
15,C5U C24U A40C A45U,≤ 0.5
16,C5U C24U A69C,0.777
17,C5U C24U C55U,0.711
18,C5U C24U G38C G44C,≤ 0.5
19,C5U C24U G41C,≤ 0.5
20,C5U C24U G56C,0.53
21,C5U C24U U32A C55G A69U,≤ 0.5

row,Variant,yeast fitness
1,C5U C27A A42U,0.642
2,C5U C27A A42U C49G C60A,0.817
3,C5U C27G A40C,≤ 0.5
4,C5U C27G C31G G50C G58C,0.743
5,C5U C27G C34G,≤ 0.5
6,C5U C27G C60A,≤ 0.5
7,C5U C27G G38A,0.515
8,C5U C27G G38A A69C,≤ 0.5
9,C5U C27G G68C,0.577
10,C5U C27G U28A C30G C31U G67A,≤ 0.5
11,C5U C27G U35G G44A,≤ 0.5
12,C5U C27G U47C A70U,≤ 0.5
13,C5U C27U,1.09
14,C5U C27U A36G,0.75
15,C5U C27U G41A,0.573
16,C5U C27U U35G A36G G58C C66U,≤ 0.5
17,C5U C29A A42G C61G,≤ 0.5
18,C5U C29A A69C,≤ 0.5
19,C5U C29A U32C C60A,0.596
20,C5U C29G C30A G63A U64G A69C,0.572
21,C5U C29G C30G,≤ 0.5

row,Variant,yeast fitness
1,C5U C29G C31G A36U A37C A57C G68C,≤ 0.5
2,C5U C29U A36G U59A,≤ 0.5
3,C5U C29U A43G,0.632
4,C5U C29U C34G,≤ 0.5
5,C5U C29U G38C,≤ 0.5
6,C5U C29U G44A,0.868
7,C5U C29U G50C U59A,≤ 0.5
8,C5U C30A A42U A69C,≤ 0.5
9,C5U C30A C33G A42C C60A C66A A69C,≤ 0.5
10,C5U C30A C33G A42C C62A,≤ 0.5
11,C5U C30G,0.676
12,C5U C30G A57C,0.715
13,C5U C30G A69C A70G,≤ 0.5
14,C5U C30U,0.942
15,C5U C30U A37C U54A,≤ 0.5
16,C5U C30U A42C C60G,≤ 0.5
17,C5U C31A A40G C61U A65U,≤ 0.5
18,C5U C31A G56A,0.562
19,C5U C31G A40G A45G C46G G48A C62U G63A,≤ 0.5
20,C5U C31G A57U,≤ 0.5
21,C5U C31G C33G C34U C49U G68A,0.543

row,Variant,yeast fitness
1,C5U C31G G41A G52C C60U C62G C66G,≤ 0.5
2,C5U C31G U47C G48C,≤ 0.5
3,C5U C31G U59C,0.913
4,C5U C31U A37C A43U G50C A57G,≤ 0.5
5,C5U C31U C34U,≤ 0.5
6,C5U C31U G41A U64C,≤ 0.5
7,C5U C31U G41C A43C C60G,≤ 0.5
8,C5U C31U U47C,0.701
9,C5U C33G C61A C66U,≤ 0.5
10,C5U C33U,0.71
11,C5U C33U A36C U54C,≤ 0.5
12,C5U C33U C34U G58C G63A,≤ 0.5
13,C5U C33U C62A,0.579
14,C5U C33U U54C G58A,0.703
15,C5U C34A C55G A69U,≤ 0.5
16,C5U C34A C55U,0.529
17,C5U C34A G38C,≤ 0.5
18,C5U C34A G56A,≤ 0.5
19,C5U C34A G67A,≤ 0.5
20,C5U C34A U53A,0.562
21,C5U C34G,0.788
